Rows were chosen to be rich in hits. Some 5.4% of all compounds tested hit in one or more screens of this group.
aSyn 5UTR inh – MLPCN primary screen, SNCA 5' untranslated region; alpha-synuclein 5'UTR reporter, inhibitor activity; inhibition, % (tested at 7.5 µM); 0.82% of 300,000 active; AID 1813, 2009; in the data active means inhibition above about 60%; inconclusive means no clear call, values can overlap the other calls;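 further: H4 neuroglioblastoma cells stably carrying SNCA 5'UTR luciferase fusion; 0% = DMSO wells and 100% = positive control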
Mdm2 MdmX PPI – inhibitors of human Mdm2-MdmX association, primary screen, cell-based, luminescence, split luciferase, SaOS-2, uHTS. inhibition, % at 8 µM. 3% of 330,000 active. AID 485346, 2010. Protein Mdm4 (Homo sapiens) + E3 ubiquitin-protein ligase Mdm2 (Homo sapiens), …. SaOS-2 split-luciferase Mdm2/MdmX complementation;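 active means inhibition of at least 50% at 8 µM in the primary screen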
Target sequence (O15151 whole entry, looked up): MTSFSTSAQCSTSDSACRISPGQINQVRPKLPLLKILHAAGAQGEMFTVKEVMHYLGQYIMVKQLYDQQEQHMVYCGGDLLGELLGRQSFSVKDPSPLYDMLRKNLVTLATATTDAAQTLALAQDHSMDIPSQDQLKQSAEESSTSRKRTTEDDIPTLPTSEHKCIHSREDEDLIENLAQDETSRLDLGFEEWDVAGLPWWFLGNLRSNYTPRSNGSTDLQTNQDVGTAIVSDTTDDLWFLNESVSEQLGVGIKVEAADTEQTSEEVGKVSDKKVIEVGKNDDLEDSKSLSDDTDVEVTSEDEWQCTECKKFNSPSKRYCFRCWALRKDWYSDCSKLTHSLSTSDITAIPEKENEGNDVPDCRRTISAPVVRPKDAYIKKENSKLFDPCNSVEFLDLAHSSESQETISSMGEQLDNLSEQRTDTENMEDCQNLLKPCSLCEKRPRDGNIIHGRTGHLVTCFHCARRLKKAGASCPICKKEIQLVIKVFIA
Target sequence (Q00987 whole entry, looked up): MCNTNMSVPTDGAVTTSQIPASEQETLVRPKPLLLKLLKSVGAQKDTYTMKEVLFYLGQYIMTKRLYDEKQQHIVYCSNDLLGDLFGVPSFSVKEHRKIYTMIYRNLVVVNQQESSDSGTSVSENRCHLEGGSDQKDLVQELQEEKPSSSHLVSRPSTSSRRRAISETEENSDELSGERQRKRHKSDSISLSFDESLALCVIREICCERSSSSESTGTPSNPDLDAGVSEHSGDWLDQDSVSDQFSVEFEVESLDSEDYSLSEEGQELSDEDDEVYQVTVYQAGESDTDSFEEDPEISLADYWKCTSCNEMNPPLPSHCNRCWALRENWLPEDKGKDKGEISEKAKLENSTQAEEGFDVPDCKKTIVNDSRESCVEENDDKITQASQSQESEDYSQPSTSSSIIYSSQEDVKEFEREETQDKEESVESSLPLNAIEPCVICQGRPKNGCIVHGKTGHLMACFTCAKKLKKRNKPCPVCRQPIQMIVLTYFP
CSC inhib – cancer stem cell viability inhibitors, primary screen, luminescence; cancer stem cell-like cells viability; inhibition, % at 7.5 µM; 1.1% of 300,000 active; AID 2717, 2010; in the data active means inhibition above about 75%; inconclusive means no clear call, values can overlap the other calls; tested in HMLE shEcad cells
SKKanGAS inh – S. pyogenes SKKanGAS growth inhibitors in kanamycin, primary screen, streptokinase expression inhibitor project, SKKanGAS strain, BacTiter-Glo luminescence; 6 h; inhibition, % at 7.5 µM; 1.3% of 300,000 active;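 active means mean replicate score, as percent of positive control median, at least 50; inconclusive means mean below 50 but one replicate at or above 50; inactive means mean and every replicate below 50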;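 further: strain carries kanamycin resistance gene driven by streptokinase promoter and grows in 40 µg/ml kanamycin; loss of luminescence reflects streptokinase promoter inhibition or plain growth inhibition; 0% = median of DMSO wells and 100% = positive control at its reference dose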
T cruzi inh – inhibitors of intracellular T. cruzi growth, primary screen, luminescence, NIH3T3 host cells | T. cruzi beta-gal in NIH3T3, 90 h | inhibition, % (test concentration not listed) | 1.4% of 300,000 active | AID 1885, 2009;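 active means mean inhibition across valid replicates above about 55%, limit read from the data; inconclusive means mean below that limit but half or more replicates reach it; inactive means mean below it, under half of replicates reach it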;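 further: signal also drops with host cell toxicity which is not excluded here; 0% = plate median of DMSO wells and 100% = zero luminescence signal; higher percent means less beta-gal luminescence so fewer parasites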
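Material: NIH/3T3 host cells with β-galactosidase reporter T. cruzi; Input: 5,000 host fibroblasts per well; Medium: DMEM, 2% fetal bovine serum; Compound: 50 nL DMSO compound solution per well; Schedule: 3 h host attachment, then at least 90 h co-culture; Detection: luminescent β-galactosidase signal after 60 min lysis.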
Mdm2 MdmX conf – Mdm2-MdmX complex disruptors, retested hits, confirmation, luminescence, single concentration | shares compounds with Mdm2 MdmX PPI | Mdm2-MdmX binding, luminescent assay | inhibition, % at 8 µM | 55% of 10,000 active | AID 489028, 2010; in the data active means inhibition above about 40%
FLuc counter – full-length luciferase signal inhibition, confirmation, counter-screen for Mdm2/MdmX interaction inhibitor project, cell-based, single concentration, SaOS-2; shares compounds with Mdm2 MdmX PPI; SaOS-2 full-length luciferase counterscreen, luminescence; inhibition, % at 8 µM; 77% of 6,200 active;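 active means mean inhibition at 8 µM reaching about 37%, which flags the compound as non-specific, limit read from the data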;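 further: p53-null SaOS-2 cells with luciferase driven by a doxycycline-inducible promoter; compound on cells about two nights before reading with doxycycline added after day one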
Active calls of the source: *; u = inconclusive; x = no result shown.

SMILES | aSyn 5UTR inh | Mdm2 MdmX PPI | CSC inhib | SKKanGAS inh | T cruzi inh | Mdm2 MdmX conf | FLuc counter
CCOc1ccc(CN2CCN(CC(O)Cn3c4ccccc4c4ccccc43)CC2)cc1 (stereo unspecified) | -10 | 89* | 9 | 7 | 30 | 72* | 36
COC(=O)[C@H]1CN(C(=O)c2ccccc2)C(=O)N1 | -9 | 11 | -2 | -6 | -4 | x | x
C=CC[C@H](CC(=O)N(CCO)Cc1ccccc1)C(=O)N[C@H](COC(=O)[C@@H](CC=C)Cc1ccc(F)cc1)Cc1ccccc1 | x | 71* | -1 | x | x | 27 | x
O=[N+]([O-])c1ccc(N=Nc2ncc[nH]2)cc1 | -96 | 100* | 81* | 3 | -25 | 59* | 53*
Cc1ccc(Nc2nc(-c3c(C)nc4ccccn34)cs2)cc1 | 44 | 89* | x | -6 | 39 | 73* | 81*
O=S(=O)(c1ccc(Cl)c(NC(=S)N/N=C/c2c(F)cccc2F)c1)N1CCOCC1 | 7 | 50* | 8 | -6 | 26 | 12 | x
COc1ccc2nc(NC(=O)Nc3ccccc3)sc2c1 | 6 | -87 | x | -16 | 0 | x | x
O=C(Nc1ccc([N+](=O)[O-])cc1Cl)c1cc(Cl)ccc1O | x | 100* | 102* | x | x | 97* | 51*
Cc1ccc(C(=O)N/C(=C\c2ccc(-c3ccc(Br)cc3)o2)C(=O)NCCCN(C)C)cc1 | u | 100* | u | -8 | 77* | 99* | 55*
Cc1onc(-c2ccccc2)c1C(=O)Nc1ncc([N+](=O)[O-])s1 | -8 | 73* | 48 | 20 | 12 | 38 | 59*
CCCOCc1ccc(O)c2ncccc12 | 46 | 75* | 32 | 82* | 57* | 56* | 28
c1ccc2c(c1)CCN(c1ncnc3c1[nH]c1ccccc13)C2 | -102 | 38 | -7 | 5 | 17 | x | x
Cc1cc(C)[n+](Cc2ccccc2)cc1C(N)=O | -16 | 0 | 6 | -5 | 9 | x | x
CNC(=S)N/N=C1\C(=O)c2cccc3cccc1c23 | -57 | 87* | 40 | 21 | 47 | 17 | x
CCOC(=O)c1ccc(NC(=O)c2nc[nH]c2C(=O)N[C@@H](Cc2ccccc2)C(=O)OC(C)(C)C)cc1 | -10 | 62* | 2 | 56* | -12 | 31 | x
CN(c1ccc(Cl)cc1)S(=O)(=O)c1nnc(NC(=O)C(C)(C)C)s1 | -20 | 21 | 4 | 5 | -1 | x | x
COc1cc(NC(=O)CSc2nncn2C)c(C)cc1[N+](=O)[O-] | 13 | -3 | 1 | 7 | 0 | x | x
O=c1oc2ccccc2c2c1nc(C(F)(F)F)n2-c1ccccc1 | -1 | 24 | -19 | -5 | 5 | x | x
COc1ccc(NC(=O)/C(=C\c2cc(OC)c(OC)cc2[N+](=O)[O-])NC(=O)c2ccccc2)cc1 | -14 | 52* | x | 31 | -3 | -11 | x
O=C(NCCC1=CCCCC1)c1coc(=O)c(Br)c1 | -65 | 84* | u | -2 | -9 | 39 | 22
Cc1cccc(CS(=O)(=O)c2ncc(Cl)c(C(=O)NCc3ccccc3)n2)c1 | 64* | 83* | 13 | -25 | -12 | 66* | 7
C=CCN1N=C(c2ccc(NC(=O)c3ccccc3)cc2)CSC1=O | 20 | 66* | -3 | 2 | -6 | 4 | x
CC1CN(c2sc(S(C)(=O)=O)nc2S(=O)(=O)c2ccc(Cl)cc2)CC(C)O1 (stereo unspecified) | 10 | 27 | 0 | -5 | 8 | x | x
CC(Oc1ccc(F)cc1)C(=O)Nc1ccccc1N1CCCCC1 (stereo unspecified) | 14 | 30 | 21 | u | 25 | x | x
CCCOCCOC(=O)c1[nH]c2c(c1C)C(=O)CC(c1cc(OC)ccc1OC)C2 (stereo unspecified) | 20 | 59* | 56 | 5 | 37 | 52* | 83*
SMILES | aSyn 5UTR inh | Mdm2 MdmX PPI | CSC inhib | SKKanGAS inh | T cruzi inh | Mdm2 MdmX conf | FLuc counter
Cc1ccc(N(CC(=O)NCc2ccc(F)cc2)S(=O)(=O)c2c(C)nn(C)c2C)cc1 | -8 | 64* | -5 | -6 | 14 | 63* | 63*
CC1Cc2ccccc2N1C(=O)CSc1nc2c(c(=O)n(C)c(=O)n2C)n1Cc1ccccc1 (stereo unspecified) | 25 | 50* | 1 | 12 | 57* | 34 | x
COc1cccc(-c2cc(C(=O)N3CC4(C)CC3CC(C)(C)C4)no2)c1 (stereo unspecified) | 28 | -20 | 53 | x | -2 | x | x
CN(C(=O)c1ccc2c(c1)OCCO2)c1c(N)n(Cc2ccccc2)c(=O)[nH]c1=O | -3 | 18 | -9 | -8 | -12 | x | x
Cc1cccc(C)c1NC(=O)Cn1nnc(-c2ccc(N3CCOCC3)cc2)n1 | -23 | 70* | x | 1 | -4 | 20 | x
CCN(/C=N/c1sc2c(c1C#N)CCCCC2)CC | -142 | -81 | 0 | 1 | x | x | x
COc1cc(CNc2ccc(O)cc2)cc(Br)c1OCc1ccccc1F | 15 | 27 | -8 | 1 | 2 | x | x
Cc1c(Cl)ccc2c(C(=O)NCCCn3nccc3C)cc(-c3ccccn3)nc12 | -2 | -5 | -3 | 9 | 17 | x | x
CC(O)/C=C/c1ccc2ccccc2n1 (stereo unspecified) | -154 | 60* | 15 | -1 | -33 | 22 | x
Cc1ccc(C(=O)c2cc([N+](=O)[O-])ccc2N2CCCCC2)c(C)c1 | 69* | 55* | -5 | 2 | 4 | 67* | 125*
O=C(Nc1cccc(-n2cnnn2)c1)c1ccc(OC(F)(F)F)cc1 | 11 | 11 | -14 | -5 | -4 | x | x
COc1ccc(OC)c(CN2CCN(C(=O)CN3C(=O)NC4(CCCC4)C3=O)CC2)c1 | 16 | 14 | -10 | 0 | -3 | x | x
Cc1ccccc1Nc1c(-c2ccccn2)nc2ccccn12 | 64* | 65* | 37 | -2 | 44 | 46* | 52*
CCCCCCC(=O)c1c(C)[nH]c(C(=O)OCC)c1C | -114 | -19 | 3 | -6 | 35 | x | x
CCOC(=O)N1CCN(S(=O)(=O)c2ccc(C(=O)N(CCCN(C)C)c3nc4c(C)c(C)ccc4s3)cc2)CC1 | -22 | 35 | -5 | -3 | 49 | x | x
CCc1ccc(NC(=S)NC(=O)CC(C)C)cc1 | -154 | -90 | -7 | -2 | 28 | x | x
CCN(CC)CCCCCCCCOC(=O)c1cc(OC)c(OC)c(OC)c1 | x | 50* | 35 | x | x | 28 | x
O=C(NC(=S)Nc1cccc(Cl)c1N1CCCCC1)c1ccc2c(c1)OCCO2 | -36 | 61* | 82* | 61* | 35 | 63* | 57*
O=C(NCc1ccccc1)c1ccc(-c2ccc(F)cc2)o1 | -40 | -16 | 10 | -3 | -4 | x | x
O=C(Nc1cccc([N+](=O)[O-])c1)c1ccc2ccccc2c1O | -128 | 77* | -1 | 28 | 4 | 12 | x
